The target of the test is T1, 5-hydroxytryptamine receptor 1A (Rattus norvegicus, UniProt P19327).
T1 sequence (P19327 whole entry): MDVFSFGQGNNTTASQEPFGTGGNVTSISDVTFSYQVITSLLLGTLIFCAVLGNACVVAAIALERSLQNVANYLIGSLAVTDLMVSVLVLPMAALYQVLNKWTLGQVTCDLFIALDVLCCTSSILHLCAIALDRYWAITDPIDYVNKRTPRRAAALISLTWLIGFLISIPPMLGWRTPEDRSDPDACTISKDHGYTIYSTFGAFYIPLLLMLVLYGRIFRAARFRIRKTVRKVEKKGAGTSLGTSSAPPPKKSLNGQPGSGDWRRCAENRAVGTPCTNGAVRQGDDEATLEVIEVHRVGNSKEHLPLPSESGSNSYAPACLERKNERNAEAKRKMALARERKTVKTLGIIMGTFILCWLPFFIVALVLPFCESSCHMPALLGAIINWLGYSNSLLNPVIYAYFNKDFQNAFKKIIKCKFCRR
The experiment in a line: In vitro binding affinity towards 5-hydroxytryptamine 1A receptor was determined using radioligand [3H]-8-OH-DPAT. Put shortly: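 Rat (male Sprague-Dawley) cerebral cortex membranes, about 1 mg protein, incubated 15 min at 37 °C with 0.6 nM [3H]8-OH-DPAT plus competitor in 50 mM Tris-HCl with 10 nM clonidine and 30 nM prazosin, pH 7.4. Nonspecific binding with 10 µM 5-HT. Triplicates; GF/B filtration, scintillation counting; IC50 curve fit, Ki by Cheng-Prusoff; 2-4 experiments.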

Bounds are passed on as bounds.

As a reminder, the Ki is a dissociation constant, usually derived from enzyme kinetics or from competition with a known ligand.

For `N#Cc1ccccc1N1CCN(CCCn2c(O)c3n(c2=O)CCCC3)CC1`, the inhibition constant (Ki) was determined as 33 nM. In other words, the double-digit nanomolar range.

In the case of `Nc1cccc(N2CCN(CCCn3c(O)c4n(c3=O)CCC4)CC2)c1`, the Ki was more than 1000 nM.

Take `O=c1n(CCCN2CCN(c3cccc(Br)c3)CC2)c(O)c2n1CCC2`: the affinity corresponds to a Ki of 33 nM.

`CCCNC(=O)c1ccccc1N1CCN(CCCn2c(O)c3n(c2=O)CCC3)CC1`: the Ki was more than 1000 nM.

Consider `CC(C)C(=O)Nc1cccc(N2CCN(CCCn3c(O)c4n(c3=O)CCCC4)CC2)c1`, for which the Ki is more than 1000 nM.

The values are drawn from BindingDB's records for doi:10.1021/jm000929u (Universidad Complutense, 2001).
